Screening results from PubChem.
Cardio protect = myocardial damage modulation in H9c2 cells; H9c2 cardiomyocytes, H2O2 injury protection, ATPLite, 2 h; protection from H2O2 cell death, % at 20 µM; hit rate 0.63% among 360,000; AID 588492;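 active means compounds giving at least 50% protection of heart cells from peroxide-induced death in the single-dose screen, raw or plate-pattern-corrected value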;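 further: 0% = DMSO wells with peroxide and 100% = DMSO wells without peroxide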
PKA-R2B activ = activates the human PKA-R2B holoenzyme complex | AID 504700 | PKA-R2B holoenzyme dissociation, Cy5-IP20 fluorescence polarization; R2B truncated from residue 108, S112A mutant; 0% DMSO only, 100% 113 µM cGMP | P22694+P31323 | activation, % at 11.4 µM | hit rate 0.079% among 340,000;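 active means activation above a cutoff set at the mean over all compounds plus 3 SD, cut at about 18% in these data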;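 further: higher means more holoenzyme dissociation and a rise in polarization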
TbMetRS inhib = blocks T. brucei methionyl-tRNA synthetase activity; purified T. brucei MetRS, ATP depletion, Kinase-Glo luminescence; inhibition, % at 11.9 µM; hit rate 0.4% among 360,000; AID 624268;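 active means inhibition above a per-plate cutoff of the control wells' mean inhibition plus 3 SD, cut at about 5.5% in these data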;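 further: 0% = DMSO wells median and 100% = median of wells with control inhibitor compound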
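technique = Kinase-Glo luminescence, ATP depletion format | system = purified MetRS (methionyl-tRNA synthetase) enzyme from Trypanosoma brucei | timing = 15 min preincubation, 2 h reaction, all 25 °C | evaluation = percent inhibition versus plate control medians | dosing = single dose, 11.9 µM final nominal, 0.9% final DMSO | also added = substrates ATP, L-methionine and bulk Escherichia coli tRNA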
Rin1 Abl inh = blocks binding of human Rin1 to Abl; inhibition, % at 7.35 µM; P00519+Q13671; hit rate 0.4% among 360,000; TR-FRET Rin1/Abl binding, biochemical; in the data active means inhibition above about 5%, passing the limit was not always enough
Target sequence (P00519 whole entry, looked up): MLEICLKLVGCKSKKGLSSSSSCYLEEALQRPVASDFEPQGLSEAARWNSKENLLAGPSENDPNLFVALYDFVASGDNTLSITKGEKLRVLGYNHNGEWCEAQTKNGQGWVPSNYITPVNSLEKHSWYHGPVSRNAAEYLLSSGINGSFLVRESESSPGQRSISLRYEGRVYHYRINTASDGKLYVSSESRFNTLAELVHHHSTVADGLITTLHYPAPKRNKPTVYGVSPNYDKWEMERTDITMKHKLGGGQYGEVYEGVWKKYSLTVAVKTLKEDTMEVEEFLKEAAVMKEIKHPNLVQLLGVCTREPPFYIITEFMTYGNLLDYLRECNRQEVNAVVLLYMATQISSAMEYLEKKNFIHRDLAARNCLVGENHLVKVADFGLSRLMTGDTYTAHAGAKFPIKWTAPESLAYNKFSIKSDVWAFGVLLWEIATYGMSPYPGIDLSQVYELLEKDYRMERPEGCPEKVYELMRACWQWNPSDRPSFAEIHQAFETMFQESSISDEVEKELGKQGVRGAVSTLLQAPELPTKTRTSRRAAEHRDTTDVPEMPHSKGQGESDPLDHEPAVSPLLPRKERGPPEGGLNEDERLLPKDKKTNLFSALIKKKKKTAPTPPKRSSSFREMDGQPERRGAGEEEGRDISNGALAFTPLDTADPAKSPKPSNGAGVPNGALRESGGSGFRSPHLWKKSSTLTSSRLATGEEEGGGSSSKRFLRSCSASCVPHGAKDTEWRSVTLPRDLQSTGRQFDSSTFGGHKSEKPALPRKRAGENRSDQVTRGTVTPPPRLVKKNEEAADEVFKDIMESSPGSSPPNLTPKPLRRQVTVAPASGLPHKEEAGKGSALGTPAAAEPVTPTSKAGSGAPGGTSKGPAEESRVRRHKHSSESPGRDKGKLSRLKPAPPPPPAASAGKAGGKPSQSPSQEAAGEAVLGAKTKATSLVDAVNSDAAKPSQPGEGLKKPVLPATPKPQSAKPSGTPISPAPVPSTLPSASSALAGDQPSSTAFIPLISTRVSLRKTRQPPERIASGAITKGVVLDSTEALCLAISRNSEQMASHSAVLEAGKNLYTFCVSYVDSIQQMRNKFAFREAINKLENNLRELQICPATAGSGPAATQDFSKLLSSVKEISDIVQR
Target sequence (Q13671 whole entry, looked up): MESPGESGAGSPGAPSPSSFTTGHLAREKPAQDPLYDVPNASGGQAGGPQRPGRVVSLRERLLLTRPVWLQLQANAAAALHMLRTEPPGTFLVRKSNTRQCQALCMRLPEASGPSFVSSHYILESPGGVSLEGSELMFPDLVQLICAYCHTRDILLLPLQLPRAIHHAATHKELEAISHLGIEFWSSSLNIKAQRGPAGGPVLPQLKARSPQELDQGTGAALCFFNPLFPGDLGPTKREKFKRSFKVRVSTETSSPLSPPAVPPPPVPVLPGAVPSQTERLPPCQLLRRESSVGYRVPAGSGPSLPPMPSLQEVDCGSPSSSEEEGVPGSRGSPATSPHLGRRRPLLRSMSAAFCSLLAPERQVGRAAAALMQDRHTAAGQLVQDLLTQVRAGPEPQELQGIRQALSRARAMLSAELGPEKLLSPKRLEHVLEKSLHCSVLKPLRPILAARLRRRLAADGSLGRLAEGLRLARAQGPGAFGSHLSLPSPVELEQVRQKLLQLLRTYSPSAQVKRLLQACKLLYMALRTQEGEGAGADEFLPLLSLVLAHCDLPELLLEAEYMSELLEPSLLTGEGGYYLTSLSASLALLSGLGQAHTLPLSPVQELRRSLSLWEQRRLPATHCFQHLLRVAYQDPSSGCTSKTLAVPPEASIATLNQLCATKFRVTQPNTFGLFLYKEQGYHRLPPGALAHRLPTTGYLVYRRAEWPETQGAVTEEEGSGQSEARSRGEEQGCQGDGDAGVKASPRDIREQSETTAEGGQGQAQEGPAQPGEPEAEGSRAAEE
PKA-R1A act = PKA-R1A complex activation. PKA-R1A dissociation, Cy5-IP20 fluorescence polarization; scaled: DMSO 0%, 113 µM cGMP 100%. P00514+P68181. activation, % at 11.4 µM. hit rate 0.083% among 340,000;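 active means percent activation above the mean of all tested compounds plus 3 SD, cut at about 19% in these data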;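 further: higher means more PKAc released from R1A so a rise in polarization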
Rin1 Abl conf = Rin1-Abl interaction inhibition confirmation; shares compounds with Rin1 Abl inh; TR-FRET Rin1-Abl binding, purified proteins; inhibition, % at 7.35 µM; hit rate 49% among 1,300
GFP quencher = quenches GFP fluorescence, counter-screen for Rin1-Abl inhibitors; inhibitors/quenchers counterscreen; shares compounds with Rin1 Abl inh; hit rate 8.5% among 1,300; inhibition, % at 6.75 µM;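 further: ABL1-eGFP fusion protein alone without its partner RIN1-SBP; 0% = protein with vehicle and 100% = wells lacking protein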
GFP quench dose = counter-screen for Rin1-Abl inhibitors: GFP quenchers, dose response; GFP fluorescence interference/quenching counterscreen; shares compounds with Rin1 Abl inh; 230 tested, under 10 active; IC50, µM; AID 602182; call rule not given here;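 further: ABL1-eGFP fusion protein alone without its RIN1 binding partner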
Starred values were filed as active, the others as inactive; x = no result shown. In the library only some 1.5% were active in any assay of this set; here they are far more common. Unless noted, no stated cut-off is given here; in the data, active means inhibition above about 6.5%; inactive means the rest.

SMILES	Cardio protect	PKA-R2B activ	TbMetRS inhib	Rin1 Abl inh	PKA-R1A act	Rin1 Abl conf	GFP quencher	others
COc1ccc(C2c3c4c(n(C)c3CCN2C)CCN(C)C4c2ccc(OC)cc2)cc1 (stereo unspecified)	5	1	-2	6.5*	-3	0	-2
O=C1N(c2cccc(Cl)c2)C(c2ccc(Cl)cc2)N2CCCN12 (stereo unspecified)	2	-1	0	11*	-2	18*	-2	GFP quench dose=>68
Cc1ccc(C(=O)NC2(O)C(=O)c3ccccc3C2=O)cc1C	8	4	1	12*	-3	16*	3
CC(O)(c1ccc(F)c(F)c1)c1nc(-c2ccc3ccccc3c2)cs1 (stereo unspecified)	-25	x	0	-2	x	x	x
O=C(Cc1ccc(NC(=O)C2CCN(C(=O)C3CCC3)CC2)cc1)Nc1ccc(C(=O)N2CCOCC2)cc1	13	-2	0	23*	-4	21*	0	GFP quench dose=>67
O=C(C1=C[C@H](c2ccc3c(c2)OCO3)C[C@H](OCCCCO)O1)N1CCN(Cc2ccc3c(c2)OCO3)CC1	1	2	1	2	11	x	x
CCc1nc(NC(=O)c2sc(C)nc2C)sc1C(=O)OC	-5	-3	-1	-5	7	x	x
O=[N+]([O-])c1ccc(N2CCN(Cc3ccc4c(c3)OCO4)CC2)nc1	-5	-10	0	-3	-4	x	x
Fc1cccc(Nc2nc3ccccc3n3nnnc23)c1	19	-6	-1	-2	-13	x	x
CCOC(=O)C1CCN(Cc2oc(CO)cc(=O)c2O)CC1	9	3	0	14*	0	-1	0
Oc1ccc(/C=N/Nc2ncc(Br)cn2)c(O)c1	38	-14	0	12*	1	9.9*	2
CCOc1cc(C(=O)OCC(=O)N(C)c2ccccc2)cc(OCC)c1OCC	2	-6	0	0	-2	x	x
O=C1CCC([N+](=O)[O-])C(c2ccc(C(F)(F)F)cc2)N1 (stereo unspecified)	7	10	0	8.2*	3	2	-2
COc1ccc(-n2c(Cc3cccn3C)nnc2SCC(=O)Nc2cccc(NC(C)=O)c2)cc1	-6	0	0	9.1*	3	-3	0
COCCN1C(=O)CCC1(C)C(=O)NC1CCCC1 (stereo unspecified)	6	x	-1	3	x	x	x
CCOc1cc(/C=C2/C(=O)N(c3ccccc3)N=C2C)ccc1OC(=O)c1ccco1	5	-4	0	19*	-7	-4	-4
O=C(N/N=C/c1ccc(O)c(O)c1)N/N=C/c1ccc(O)c(O)c1	-14	5	0	49*	14	63*	12*
Cc1nn(CC(=O)Nc2ccc(C(=O)N3CCCCC3)cc2)c(=O)c2ccccc12	1	2	0	12*	0	13*	0
Cc1c(C(=O)N2CCCCCC2)oc2ccccc12	-2	8	-1	6.6*	0	1	-1
O=C(Cc1ccc(NC(=O)C2CCN(C(=O)C3CCCC3)CC2)cc1)Nc1cccc(C(=O)N2CCCCC2)c1	-10	-7	0	17*	-16	17*	0	GFP quench dose=>68
CCN(CC)c1nc(-c2ccccn2)nc(-c2ccccc2)c1C#N	-5	-19	0	1	-8	x	x
Cc1nnc(SCc2nc3ccccc3[nH]2)s1	9	-4	2	18*	-4	29*	-1	GFP quench dose=>68
O=c1oc2ccccc2n1CCCCCn1c(=O)oc2ccccc21	8	10	-1	4.8*	-5	-1	-1
Cc1ccc(CN2C(=O)CSCC2(C)C(=O)Nc2c(C)cccc2C)cc1 (stereo unspecified)	x	x	0	x	x	x	x
CN(CCc1ccccc1)C(=O)c1ccc(NC(=O)Cc2ccc(NC(=O)C3CCN(C(=O)C4CC4)CC3)cc2)cc1	-10	-10	-3	13*	-11	15*	-4
SMILES	Cardio protect	PKA-R2B activ	TbMetRS inhib	Rin1 Abl inh	PKA-R1A act	Rin1 Abl conf	GFP quencher	others
Nc1nnc(SCCOc2ccccc2)s1	0	8	-1	4	-6	x	x
CCN(CC(=O)Nc1cccc(C(C)=O)c1)S(=O)(=O)c1ccc(C)cc1	6	4	0	-1	-6	x	x
CC(=O)c1ccc(NC(=O)N2C3CCC2CC(O)(c2cccnc2)C3)cc1 (stereo unspecified)	-7	2	0	2	-3	x	x
O=C(Nc1ccc(O)cc1C(=O)O)c1ccc(NC(=O)c2ccco2)cc1	9	7	1	3	18	x	x
O=C(CN1C(=O)CSc2ccc(S(=O)(=O)N3CCCCC3)cc21)NCc1ccccc1Cl	9	7	1	1	-12	x	x
Cc1ccc(S(=O)(=O)N2[C@@H](c3ccc(Br)cc3)C(C(=O)O)=CC[C@H]2c2ccc3c(c2)OCO3)cc1	-1	-8	-1	1	4	x	x
Cc1noc(NS(=O)(=O)c2ccc(NC(=O)COc3ccc(Cl)cc3Cl)cc2)c1C	-13	-1	4	0	-10	x	x
Cc1ccc(NC(=O)CN(C)C(=O)CSc2nc3ccccc3c(=O)n2CCO)cc1	1	-6	0	11*	0	9.0*	0
CCOc1ncccc1C(=O)OC(C)C(=O)Nc1ccc(Cl)cn1 (stereo unspecified)	0	1	0	8.2*	5	-2	1
CC(=O)c1ccc(N(C(=O)c2csnn2)C(C(=O)NC2CCCC2)c2ccccc2)cc1 (stereo unspecified)	4	-5	-1	11*	10	2	0
COc1cc([N+](=O)[O-])cc(/C=N/NC(=O)c2ccc(NC(=O)c3ccc(C)cc3)cc2)c1O	17	3	0	4	0	x	x
O=C(c1ccc(S(=O)(=O)N2CCCC2)cc1)N1CCCCC1	-1	-6	0	-3	-2	x	x
CCO[C@@H]1OC(C(=O)N2CCN(Cc3ccccc3)CC2)=C[C@H](c2coc3ccccc3c2=O)[C@H]1CCCO	x	0	0	2	-5	x	x
C#CCOCCOCCOCCNc1nc(N2CCN(C(=O)CCCCCCCCCCNC(=O)[C@H](CCCCN)n3cc(CCO)nn3)CC2)nc(N2CCN(C(=O)CCCCCCCCCCNC(=O)[C@H](CCCCN)n3cc(CCO)nn3)CC2)n1	-3	-6	0	19*	1	20*	1
COC(=O)C1C(=O)C=C(Nc2ccc(F)cc2)CC1c1ccc(OC)cc1 (stereo unspecified)	0	6	0	6.4*	0	-2	0
Cc1nnc(SCCOc2ccccc2)s1	-1	6	-1	11*	-6	7.9*	1
